# In the library only some 2.1% were active in any assay of this set; here they are far more common.
# Shn3 inh set2 = reduces Shn3 3'UTR luciferase signal in osteoblasts; inhibition, % at 12.5 µM; Clone20 osteoblast Shn3 3'UTR firefly luciferase, 24 h; 360,000 tested, 0.52% active; AID 588674;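 active = mean inhibition of at least 75% with every replicate also reaching 75%; inconclusive = mean inhibition at least 75% but some replicate below; inactive = mean inhibition below 75%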;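 note: 0% = median of neutral control wells and 100% = pilot-screen positive control compound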
# PAX8 reporter = inhibitors of PAX8 transcriptional activity in RMG-I cells; RMG-I TPO-luciferase reporter, SteadyGlo, 24 h; inhibition, % at 12.6 µM; 360,000 tested, 1.2% active; AID 652154;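 active = mean replicate inhibition at least 60% with every replicate also reaching 60%; inconclusive = only one of the two criteria is met; inactive = mean below 60% and not all replicates reaching 60%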;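 note: luciferase light reporting Pax8 driven TPO promoter activity; plate controls were median of neutral control wells for no effect and mitoxantrone controls for full effect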
# aSyn 5UTR inh = 5' untranslated region of α-synuclein, MLPCN primary screen; inhibition, % (tested at 7.5 µM); alpha-synuclein 5'UTR reporter, inhibitor activity; 300,000 tested, 0.82% active; in the data active = inhibition above about 60%; inconclusive = no clear call, values can overlap the other calls;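 note: H4 neuroglioblastoma cells stably carrying SNCA 5'UTR luciferase fusion; 0% = DMSO wells and 100% = positive control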
# EWS-Fli block = blocks EWS/Fli oncoprotein-driven transcription; inhibition, % at 12.6 µM; 350,000 tested, 0.67% active; AID 651661; A673 NR0B1-luciferase reporter, viability-normalised;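 active = mean inhibition of at least 50% after viability correction, with every replicate also passing that limit; inconclusive = mean reaches 50% but only one of two replicates passes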;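 note: firefly luciferase signal divided by Alamar Blue viability fluorescence both relative to DMSO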
# FN deposition inh = fibronectin deposition inhibition | AH1F fibroblasts, Alexa488-fibronectin deposition fluorescence, overnight | inhibition, % at 12.6 µM | 350,000 tested, 0.086% active | AID 743247;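 active = mean inhibition across replicates of 30% or more, regardless of how many single replicates reach that level; inconclusive = mean under 30% yet at least half of replicates reach 30%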;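 note: positive control wells lacked labelled fibronectin entirely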
#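 material = AH1F fibroblast monolayer depositing Alexa488-labelled fibronectin into matrix | amount = 10000 AH1F cells/well | buffer or medium = DMEM plus 2% serum, read in PBS | incubation = 1 h cell adhesion before compound, then overnight fibronectin incubation | detection = fluorescence at 485 nm excitation, 525 nm emission | evaluation = percent inhibition as loss of matrix-bound fibronectin fluorescence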
# EBV LMP1 NFkB = inhibitors of Epstein-Barr LMP1-induced NF-kappaB reporter. 350,000 tested, 0.69% active. LMP1-induced NF-kappaB luciferase reporter cells, luminescence. AID 504558. inhibition, % at 12.5 µM; in the data active = inhibition above about 41%; inconclusive = no clear call, values can overlap the other calls;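 note: 0% = neutral control wells and 100% = reference inhibitor control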
# Starred values were filed as active, the others as inactive; ? = inconclusive; nt = no result shown.
SMILES,Shn3 inh set2,PAX8 reporter,aSyn 5UTR inh,EWS-Fli block,FN deposition inh,EBV LMP1 NFkB
CN(C)C(=O)N1CCN(S(=O)(=O)c2ccc3ccccc3c2)CC1,10,15,13,4,3,0
CC=Cc1ccc2n(c1=O)C[C@@H]1[C@@H](CO)[C@H](C(=O)NCC)[C@H]2N1S(=O)(=O)c1cn(C)cn1 (mixture of isomers),nt,nt,nt,-7,nt,nt
COc1cc(NC(=O)c2ccccc2)ccc1NC(=O)c1cc2ccccc2o1,46,-9,-10,17,1,-6
C=CCC[C@H](Cc1ccc(F)cc1)C(=O)OC[C@@H](Cc1c[nH]c2ccccc12)NC(=O)[C@H](CC=C)CC(=O)N(CCO)Cc1ccccc1,?,77*,nt,6,-7,13
CN1C[C@H]2[C@@H](c3ccccc31)[C@H](CO)N2C(=O)Nc1cccc(F)c1,nt,-23,nt,-16,nt,nt
CN(C)CCN(C(=O)/C=C/c1cccs1)c1nc2c(F)cc(F)cc2s1,55,97*,96*,nt,6,-2
Cc1ccc(/C=N/N2CCN(Cc3ccccc3)CC2)cc1,-30,-41,-27,0,nt,-3
Cc1ccc(N2Cc3ccccc3C2=O)cc1,-20,-40,-11,22,-2,14
c1ccc(-c2nc(NCc3ccco3)c3ccccc3n2)nc1,21,nt,9,nt,nt,63*
Cc1ccc(S(=O)(=O)N2CCCCC2)cc1NC(=O)CNc1ccccc1N1CCCC1=O,-3,-4,nt,11,-12,42*
O=C(C[C@@H]1CC[C@@H]2[C@H](COC[C@@H](O)CN2C(=O)Nc2ccc(C(F)(F)F)cc2)O1)NCCc1ccncc1,nt,-16,nt,-5,-3,nt
CCCNC(=O)N[C@@H]1CC[C@@H](CCn2cc(C3CCCC3)nn2)O[C@H]1CO,nt,-2,nt,-2,-6,nt
CCSc1cc(N2CCOCC2)nc(-c2ccc(Cl)cc2)n1,-18,135*,28,-2,1,6
O=C(N/N=C/c1cc2c3c(c1O)CCCN3CCC2)c1ccccc1O,82,62*,104*,11,nt,65*
COc1cccc(C#Cc2ccc([C@@H]3[C@@H](CO)N(C(=O)C4CCCC4)[C@H]3C#N)cc2)c1,nt,nt,nt,32,-10,nt
COc1ccc(C(=O)Nn2c(SCC(=O)NCC3CCCO3)nc3ccccc3c2=O)cc1 (stereo unspecified),53,58,87*,nt,-4,39
CC(C)C[C@@H](CN1CCCC1CN1C(=S)NC[C@@H]1Cc1ccc(O)cc1)N1C[C@H](Cc2ccccc2)N(CC2CCCCCC2)C1=S (stereo partly specified),25,17,nt,18,nt,6
O=c1c2cc(N3CCOCC3)ccc2[nH]c(=S)n1Cc1ccc(Cl)cc1,-50,nt,-121,nt,41*,-6
CCOC(=O)C1CCN(C(=O)c2ccc(OCC(=O)Nc3cccc(C(F)(F)F)c3)c(OC)c2)CC1,89*,31,13,5,11,26
N#C/C(=C(\O)Cc1ccccc1)c1nc2ccccc2[nH]1,90*,nt,-22,nt,nt,6
O=C(CC(F)(F)F)N1C[C@H]2[C@@H](c3ccccc31)[C@@H](CO)N2C(=O)Cc1cccnc1,nt,6,nt,-2,nt,nt
CCNc1cc2c(cc1O)CCC1C2CCC2(C)C(O)CCC12 (stereo unspecified),-1,-7,nt,19,5,4
CCNC(=O)C[C@H]1CC[C@H]2[C@H](COc3ccc(NC(=O)c4cscn4)cc3C(=O)N2C)O1,nt,-18,nt,3,nt,nt
O=C(C[C@@H]1CC[C@H]2[C@@H](COC[C@H](O)CN2C(=O)c2ccncc2)O1)NCc1cccc(F)c1,nt,-3,nt,6,3,nt
COc1ccc(Br)cc1CNC(=O)C1CCN(C(=O)N(C)C)CC1,1,-16,78*,4,14,-12
SMILES,Shn3 inh set2,PAX8 reporter,aSyn 5UTR inh,EWS-Fli block,FN deposition inh,EBV LMP1 NFkB
CC1(C)C2CCC(C2)C1(C)NC(=O)CN1CCCC1 (stereo unspecified),-6,5,7,17,-3,0
Cc1cccc(N=C2NN=C(c3ccc4c(c3)OCCO4)CS2)c1,-47,nt,-140,10,nt,-23
O=C(CSc1ncnc2ccccc12)Nc1ccc2c(c1)OCCO2,-8,-8,-43,-6,-2,4
O=C(C[C@H]1CC[C@H](NC(=O)CC2CC2)[C@@H](CO)O1)NCc1ccccc1,nt,nt,nt,-3,nt,nt
Cc1nc2ccc(NC(=O)c3cccc(S(=O)(=O)N(C)c4ccccc4)c3)cc2s1,90*,nt,7,nt,nt,26
CC(=NC1CC1)c1c(-c2ccccc2)[nH]n(-c2nc3ccccc3s2)c1=O,0,nt,-33,nt,4,5
CCCSc1nc(N)cc(=O)[nH]1,14,nt,14,nt,nt,-2
Cn1cc(S(=O)(=O)N2CCN(C(=O)c3ccco3)CC2)c(=O)n(C)c1=O,17,-30,11,-5,-1,88*
O=C1OC(c2cc(Br)c(O)c(Br)c2)c2ccccc21 (stereo unspecified),15,-19,nt,9,-3,22
COC(=O)C[C@H]1C[C@H]2c3cc(NC(=O)Nc4ccc(OC)cc4)ccc3O[C@H]2[C@H](CO)O1,nt,-8,nt,0,-6,nt
COc1cc(-c2nc(C(=O)NCC3CCCO3)cc3c2[nH]c2ccccc23)cc(OC)c1OC (stereo unspecified),40,nt,21,14,nt,92*
CCN1/C(=C/c2ccc3ccccc3[n+]2CC)C=Cc2ccccc21,91*,nt,10,nt,nt,53*
O=C(Nc1cccc(Cl)c1)Nc1cccc(C(=O)O)c1,22,14,55,55*,5,43*
CC(c1ccccc1)c1nnc(NC(=O)Nc2ccccc2F)s1 (stereo unspecified),-65,-65,-95,-53,-5,46*
Cc1oc(=O)c(NC(=O)c2ccccc2)cc1C(=O)c1ccccc1,-65,nt,-205,nt,1,-66
Cc1ccc(S(=O)(=O)Nc2ccc3c(c2)C(=O)N([C@H](C)CO)C[C@@H](C)[C@@H](CN(C)Cc2ccc(C(F)(F)F)cc2)OCCCC[C@@H](C)O3)cc1,nt,87*,nt,32,0,nt
O=C(C[C@@H]1CC[C@H](NC(=O)C2CCOCC2)[C@H](CO)O1)NCC1CC1,nt,nt,nt,-6,nt,nt
COc1cccc(C#Cc2ccc([C@@H]3[C@@H](C#N)N(C(=O)C4CCCCC4)[C@H]3CO)cc2)c1,nt,77*,nt,1,-13,nt
O=C(Cn1cnc2c(oc3nc4c(cc32)CCCC4)c1=O)Nc1cccc(Cl)c1,15,-18,66*,28,-9,17
COCCn1c(C)cc(C2=NNC(=Nc3ccc(Cl)cc3Cl)SC2)c1C,5,nt,-2,nt,nt,15
